The subject of data set [1] is Rattus norvegicus. In words: Antiinflammatory activity in rat assessed as inhibition of cotton pellet-induced granuloma weight administered topically measured per pellet. Type of data set: functional. In short, it runs like this:
(§1)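 Cotton-pellet granuloma test in rats; compounds suspended in 0.5% aqueous carboxymethylcellulose applied directly to the pellets, doses up to 40 µg/pellet; at least eight rats per dose. Granuloma and thymus weights converted to mg/100 g body weight. ED30 (30% inhibition) derived from log dose–response least-squares lines with 95% confidence limits, or approximated from eye-fit linear plots.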

In data set [2] the test system is Rattus norvegicus. In words: Antiinflammatory activity in po dosed rat assessed as inhibition of cotton pellet-induced granuloma weight administered bid for 7 days. The data set is classed as functional, organism-based. The procedure, abridged:
(§2)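 Rat cotton-pellet granuloma test; compounds suspended in 0.5% carboxymethylcellulose in water given orally daily for seven consecutive days, doses up to 12.5 mg/kg die; at least eight rats per dose. Granuloma and thymus weights expressed as mg/100 g body weight. ED30 (30% inhibition) from log dose–response least-squares regression with 95% confidence limits, or extrapolated from eye-fit plots.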

For data set [3], the system named is Rattus norvegicus. Kind of data set: Thymolytic activity in po dosed rat assessed as inhibition of thymus weight administered bid for 7 days. The note with it: in vivo, 168 h. Type of data set: organism-based. In short, it runs like this:
as §2

The test system of data set [4] is Rattus norvegicus. In words: Thymolytic activity in rat assessed as inhibition of thymus weight administered topically measured per pellet. The note with it: in vivo, topical_or_ocular. Type of data set: organism-based. In short, it runs like this: as §1
In data set [5] the test system is Rattus norvegicus. Kind of data set: Mineralocorticoid activity in rat assessed as sodium retention up to 1 mg/kg, sc. Type of data set: ADME, organism-based. Further details: dose 1 mg/kg, route subcutaneous. Particulars: in vivo.

This passage reports ED30 and Activity results from ChEMBL document CHEMBL3244040, “Synthesis and topical antiinflammatory properties of 17,21-bis(acetyloxy)-6beta,9-difluoro-11beta-hydroxypregna-1,4-diene-3,20-dione and related 2-halogenated compounds” (J Med Chem, 1977).

SMILES strings stand for the structures. The source made the active and inactive calls. No cut-off for these calls is given here. Where only a bound is given, the exact number is not on record here.

Regarding `CC(=O)OCC(=O)[C@@]1(OC(C)=O)CC[C@H]2[C@@H]3C[C@H](F)C4=CC(=O)C=C[C@]4(C)[C@@]3(F)[C@@H](O)C[C@@]21C`, the values for the ED30 with Rattus norvegicus [1] and in the data set on Rattus norvegicus [4] were 0.1 µg and 5 µg, respectively. Moreover, in the data set on Rattus norvegicus [2], the result was inactive. Further, in the data set with Rattus norvegicus [3], the Activity result is “Non-toxic”.
On to `CC(=O)OCC(=O)[C@@]1(OC(C)=O)CC[C@H]2[C@@H]3C[C@@H](F)C4=CC(=O)C(Cl)=C[C@]4(C)[C@@]3(F)[C@@H](O)C[C@@]21C`, for which the ED30 in the data set with Rattus norvegicus [1] is 0.45 µg; in the data set on Rattus norvegicus [4], above 40 µg. Besides, the result in the data set with Rattus norvegicus [2] was inactive. In addition, the Activity entry in the data set on Rattus norvegicus [3] is given as “Non-toxic”.
Consider `CC(=O)OCC(=O)[C@@]1(O)CC[C@H]2[C@@H]3C[C@H](F)C4=CC(=O)C=C[C@]4(C)[C@@]3(F)[C@@H](O)C[C@@]21C`, for which the ED30 amounted to 40 µg in the data set on Rattus norvegicus [1] and 20 µg with Rattus norvegicus [4].
Regarding `CC(=O)OCC(=O)[C@@]1(OC(C)=O)CC[C@H]2[C@@H]3C[C@@H](F)C4=CC(=O)C(Br)=C[C@]4(C)[C@@]3(F)[C@@H](O)C[C@@]21C` [HALOPREDONE ACETATE], the ED30 was 0.01 µg in the data set with Rattus norvegicus [1] and above 1000 µg with Rattus norvegicus [4]. The outcome in the data set on Rattus norvegicus [2] was inactive. In addition, the Activity entry with Rattus norvegicus [5] and in the data set on Rattus norvegicus [3] was “Non-toxic” in each case.
`CC(=O)OCC(=O)[C@@]1(O)CC[C@H]2[C@@H]3C[C@@H](F)C4=CC(=O)C(Cl)=C[C@]4(C)[C@@]3(F)[C@@H](O)C[C@@]21C`: the ED30 in the data set on Rattus norvegicus [1] is 9 µg; in the data set on Rattus norvegicus [4] it was above 40 µg.
The like results for `CC1(C)O[C@@H]2C[C@H]3[C@@H]4C[C@H](F)C5=CC(=O)C=C[C@]5(C)[C@@]4(F)[C@@H](O)C[C@]3(C)[C@]2(C(=O)CO)O1` [FLUOCINOLONE ACETONIDE] were, in that order, 1.02 µg and 5 µg.
On to `CC(=O)OCC(=O)[C@@]1(O)CC[C@H]2[C@@H]3C[C@@H](F)C4=CC(=O)C(Br)=C[C@]4(C)[C@@]3(F)[C@@H](O)C[C@@]21C`, for which the ED30 was 40 µg in the data set with Rattus norvegicus [1] and above 40 µg in the data set on Rattus norvegicus [4].
The like results for `C[C@]12C=C(Cl)C(=O)C=C1[C@H](F)C[C@H]1[C@@H]3CC[C@](O)(C(=O)CO)[C@@]3(C)C[C@H](O)[C@@]12F` were, in that order, above 40 µg and above 40 µg.
With `CC(=O)OCC(=O)[C@@]1(OC(C)=O)CC[C@H]2[C@@H]3C[C@H](F)C4=CC(=O)C(Br)=C[C@]4(C)[C@@]3(F)[C@@H](O)C[C@@]21C`, the ED30 with Rattus norvegicus [1] and with Rattus norvegicus [4] was above 40 µg throughout. In addition, the result in the data set with Rattus norvegicus [2] was inactive. Moreover, in the data set on Rattus norvegicus [3], the Activity entry is given as “Non-toxic”.
For `C[C@]12C=C(Br)C(=O)C=C1[C@H](F)C[C@H]1[C@@H]3CC[C@](O)(C(=O)CO)[C@@]3(C)C[C@H](O)[C@@]12F`, the ED30 with Rattus norvegicus [1] and in the data set on Rattus norvegicus [4] was above 40 µg each time.
As for `CC(=O)OCC(=O)[C@@]1(OC(C)=O)CC[C@H]2[C@@H]3C[C@H](F)C4=CC(=O)C(Cl)=C[C@]4(C)[C@@]3(F)[C@@H](O)C[C@@]21C`, the ED30 with Rattus norvegicus [1] was above 40 µg; in the data set with Rattus norvegicus [4] it was 40 µg. In the data set on Rattus norvegicus [2], the result was inactive. Further, in the data set on Rattus norvegicus [3], the Activity entry is listed as “Non-toxic”.
As to `C[C@]12C=CC(=O)C=C1[C@@H](F)C[C@H]1[C@@H]3CC[C@](O)(C(=O)CO)[C@@]3(C)C[C@H](O)[C@@]12F`, the ED30 with Rattus norvegicus [1] was found to be 40 µg; in the data set on Rattus norvegicus [4], 20 µg.
The like results for `C[C@]12C=CC(=O)C=C1[C@H](F)C[C@H]1[C@@H]3CC[C@](O)(C(=O)CO)[C@@]3(C)C[C@H](O)[C@@]12F` were, in that order, above 40 µg and above 40 µg.
In the case of `CC(=O)OCC(=O)[C@@]1(OC(C)=O)CC[C@H]2[C@@H]3C[C@@H](F)C4=CC(=O)C=C[C@]4(C)[C@@]3(F)[C@@H](O)C[C@@]21C`, the ED30 in the data set on Rattus norvegicus [1] was 40 µg; with Rattus norvegicus [4] it was above 40 µg. Besides, in the data set with Rattus norvegicus [3], the Activity result is recorded as “Non-toxic”.
With `CC(=O)OCC(=O)[C@@]1(O)CC[C@H]2[C@@H]3C[C@@H](F)C4=CC(=O)C=C[C@]4(C)[C@@]3(F)[C@@H](O)C[C@@]21C`, the ED30 with Rattus norvegicus [1] and with Rattus norvegicus [4] was above 40 µg each time.
